Data: ChEMBL document CHEMBL5678817, “FTBMT, a Novel and Selective GPR52 Agonist, Demonstrates Antipsychotic-Like and Procognitive Effects in Rodents, Revealing a Potential Therapeutic Agent for Schizophrenia” (J Pharmacol Exp Ther, 2017)
Activity calls are given as the source filed them. The rule behind the calls is not given here.

Columns and labels:
[1] = molecular target: G-protein coupled receptor 52 (Mus musculus) (UniProt P0C5J4); assay: Agonist activity at mouse GPR52 expressed in CHO cells assessed as increase in intracellular cAMP level upto 10 uM incubated for 30 mins by Alphascreen assay; format: functional, cell-based
Sequence of G-protein coupled receptor 52 (Mus musculus) (P0C5J4 whole entry): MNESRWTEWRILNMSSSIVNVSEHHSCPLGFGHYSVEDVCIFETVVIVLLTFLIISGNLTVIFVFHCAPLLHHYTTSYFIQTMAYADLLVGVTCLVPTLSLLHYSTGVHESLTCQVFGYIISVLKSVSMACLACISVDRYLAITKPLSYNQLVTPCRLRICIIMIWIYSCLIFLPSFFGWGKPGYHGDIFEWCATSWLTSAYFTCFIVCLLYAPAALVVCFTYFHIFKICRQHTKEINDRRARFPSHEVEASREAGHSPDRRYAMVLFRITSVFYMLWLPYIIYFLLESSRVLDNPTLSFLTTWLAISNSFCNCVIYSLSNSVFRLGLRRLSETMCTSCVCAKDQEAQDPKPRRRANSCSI
In short: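 CHO cells stably expressing human, mouse or rat GPR52, plus naïve CHO cells, at 10,000 cells/well. Stimulated in cAMP assay buffer for 30 min at 37 °C. Intracellular cAMP read by AlphaScreen.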

[2] = molecular target: Nitric oxide synthase, inducible (Homo sapiens) (UniProt P35228); assay: Inhibition of iNOS (unknown origin) at 10 uM relative to control
Sequence of Nitric oxide synthase, inducible (Homo sapiens) (P35228 whole entry): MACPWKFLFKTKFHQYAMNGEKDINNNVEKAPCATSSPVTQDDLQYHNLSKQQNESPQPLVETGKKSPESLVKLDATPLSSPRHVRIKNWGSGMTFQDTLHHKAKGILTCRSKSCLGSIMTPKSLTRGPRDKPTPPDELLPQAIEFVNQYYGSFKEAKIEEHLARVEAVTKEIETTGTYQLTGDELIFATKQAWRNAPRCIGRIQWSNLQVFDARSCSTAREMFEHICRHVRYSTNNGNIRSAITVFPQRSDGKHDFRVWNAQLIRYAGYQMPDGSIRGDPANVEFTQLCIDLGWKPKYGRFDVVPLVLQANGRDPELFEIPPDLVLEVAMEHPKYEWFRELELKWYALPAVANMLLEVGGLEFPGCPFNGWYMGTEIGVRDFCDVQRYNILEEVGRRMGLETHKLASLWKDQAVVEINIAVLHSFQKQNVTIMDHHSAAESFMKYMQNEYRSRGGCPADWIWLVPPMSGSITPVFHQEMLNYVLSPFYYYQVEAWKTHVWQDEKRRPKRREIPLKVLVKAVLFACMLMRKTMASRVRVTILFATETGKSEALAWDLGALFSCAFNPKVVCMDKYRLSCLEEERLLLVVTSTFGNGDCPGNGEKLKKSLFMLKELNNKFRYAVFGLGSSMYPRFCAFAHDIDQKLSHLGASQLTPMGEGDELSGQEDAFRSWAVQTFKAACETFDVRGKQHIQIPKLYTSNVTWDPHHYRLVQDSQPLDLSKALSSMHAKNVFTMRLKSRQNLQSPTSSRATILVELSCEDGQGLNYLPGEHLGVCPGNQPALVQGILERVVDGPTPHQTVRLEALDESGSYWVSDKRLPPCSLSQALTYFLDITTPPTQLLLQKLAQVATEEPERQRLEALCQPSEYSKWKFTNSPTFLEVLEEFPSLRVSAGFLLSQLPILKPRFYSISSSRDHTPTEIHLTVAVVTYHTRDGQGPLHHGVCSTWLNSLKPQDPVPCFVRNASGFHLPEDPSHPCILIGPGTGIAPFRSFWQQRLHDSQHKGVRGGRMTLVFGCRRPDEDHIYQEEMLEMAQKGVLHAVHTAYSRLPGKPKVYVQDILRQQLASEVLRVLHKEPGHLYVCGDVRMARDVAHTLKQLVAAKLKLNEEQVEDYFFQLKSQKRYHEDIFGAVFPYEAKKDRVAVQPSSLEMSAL
In short: (§1)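 Binding and enzyme panel run by an outside contractor against receptors, ion channels and enzymes. Each assay used a single 10 μM test concentration, and results are expressed as percent inhibition. A negative value means stimulation of receptor activity or activation of enzyme activity.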

[3] = molecular target: Interstitial collagenase (Homo sapiens) (UniProt P03956); assay: Inhibition of MMP1 (unknown origin) at 10 uM relative to control
In short: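 Enzyme activity assays from the same 98-target biochemical panel. Single test concentration of 10 µM. Read-out is % inhibition of enzyme activity relative to control; negative percentages indicate activation of the enzyme.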

[4] = molecular target: 3-oxo-5-alpha-steroid 4-dehydrogenase 1 (Homo sapiens) (UniProt P18405); assay: Inhibition of Steroid 5alpha-reductase 1 (unknown origin) at 10 uM relative to control; in short: as §1
Sequence of 3-oxo-5-alpha-steroid 4-dehydrogenase 1 (Homo sapiens) (P18405 whole entry): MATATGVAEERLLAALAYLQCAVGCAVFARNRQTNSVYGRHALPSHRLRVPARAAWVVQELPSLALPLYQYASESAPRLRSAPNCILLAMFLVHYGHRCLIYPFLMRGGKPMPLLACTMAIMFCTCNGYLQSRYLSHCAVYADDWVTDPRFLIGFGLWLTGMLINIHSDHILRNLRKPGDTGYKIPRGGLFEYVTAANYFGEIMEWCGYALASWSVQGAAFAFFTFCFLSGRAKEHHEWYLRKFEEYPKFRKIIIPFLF

[5] = molecular target: Beta-1 adrenergic receptor (Homo sapiens) (UniProt P08588); assay: Inhibition of Adrenergic beta1 receptor (unknown origin) at 10 uM relative to control
In short: (§2)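 Single-point screen at 10 μM across receptor, ion channel and enzyme binding or activity assays. Expressed as percent inhibition versus control; negative values denote stimulation.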

[6] = molecular target: Androgen receptor (Homo sapiens) (UniProt P10275); assay: Inhibition of Androgen receptor (unknown origin) at 10 uM relative to control; in short: as §2
Sequence of Androgen receptor (Homo sapiens) (P10275 whole entry): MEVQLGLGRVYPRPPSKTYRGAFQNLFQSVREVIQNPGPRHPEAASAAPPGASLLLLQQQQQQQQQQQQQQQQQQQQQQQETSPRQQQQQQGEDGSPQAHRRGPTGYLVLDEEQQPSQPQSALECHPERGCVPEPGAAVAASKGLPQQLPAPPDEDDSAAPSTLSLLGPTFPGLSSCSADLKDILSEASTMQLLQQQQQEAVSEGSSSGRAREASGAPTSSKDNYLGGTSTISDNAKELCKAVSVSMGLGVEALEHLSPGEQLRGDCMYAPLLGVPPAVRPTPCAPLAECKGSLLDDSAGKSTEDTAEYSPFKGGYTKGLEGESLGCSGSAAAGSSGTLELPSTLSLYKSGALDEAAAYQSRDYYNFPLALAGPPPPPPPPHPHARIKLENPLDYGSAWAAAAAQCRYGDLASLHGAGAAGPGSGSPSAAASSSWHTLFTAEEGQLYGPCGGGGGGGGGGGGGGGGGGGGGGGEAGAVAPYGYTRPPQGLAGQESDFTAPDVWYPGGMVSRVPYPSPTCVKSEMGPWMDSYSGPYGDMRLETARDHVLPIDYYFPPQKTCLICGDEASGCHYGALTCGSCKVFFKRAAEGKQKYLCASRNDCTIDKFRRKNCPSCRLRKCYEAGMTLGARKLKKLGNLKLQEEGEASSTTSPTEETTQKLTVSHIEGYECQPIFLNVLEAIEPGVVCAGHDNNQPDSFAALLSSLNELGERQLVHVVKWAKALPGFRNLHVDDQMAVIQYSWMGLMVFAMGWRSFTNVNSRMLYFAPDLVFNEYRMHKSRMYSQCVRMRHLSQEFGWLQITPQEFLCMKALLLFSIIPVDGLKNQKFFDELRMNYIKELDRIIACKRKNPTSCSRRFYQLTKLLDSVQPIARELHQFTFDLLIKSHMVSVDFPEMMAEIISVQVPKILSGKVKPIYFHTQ

[7] = molecular target: B1 bradykinin receptor (Homo sapiens) (UniProt P46663); assay: Inhibition of Bradykinin B1 receptor (unknown origin) at 10 uM relative to control; in short: as §2
Sequence of B1 bradykinin receptor (Homo sapiens) (P46663 whole entry): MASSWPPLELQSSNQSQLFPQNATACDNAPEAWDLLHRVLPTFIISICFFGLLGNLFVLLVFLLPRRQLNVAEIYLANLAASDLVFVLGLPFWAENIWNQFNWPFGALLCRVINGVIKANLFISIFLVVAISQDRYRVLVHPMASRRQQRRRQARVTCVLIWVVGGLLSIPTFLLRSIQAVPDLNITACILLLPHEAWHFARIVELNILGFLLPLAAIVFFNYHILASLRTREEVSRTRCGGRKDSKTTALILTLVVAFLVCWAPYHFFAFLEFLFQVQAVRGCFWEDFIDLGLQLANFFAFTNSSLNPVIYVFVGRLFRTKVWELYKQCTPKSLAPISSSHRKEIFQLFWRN

[8] = molecular target: B2 bradykinin receptor (Homo sapiens) (UniProt P30411); assay: Inhibition of Bradykinin B2 receptor (unknown origin) at 10 uM relative to control; in short: as §2
Sequence of B2 bradykinin receptor (Homo sapiens) (P30411 whole entry): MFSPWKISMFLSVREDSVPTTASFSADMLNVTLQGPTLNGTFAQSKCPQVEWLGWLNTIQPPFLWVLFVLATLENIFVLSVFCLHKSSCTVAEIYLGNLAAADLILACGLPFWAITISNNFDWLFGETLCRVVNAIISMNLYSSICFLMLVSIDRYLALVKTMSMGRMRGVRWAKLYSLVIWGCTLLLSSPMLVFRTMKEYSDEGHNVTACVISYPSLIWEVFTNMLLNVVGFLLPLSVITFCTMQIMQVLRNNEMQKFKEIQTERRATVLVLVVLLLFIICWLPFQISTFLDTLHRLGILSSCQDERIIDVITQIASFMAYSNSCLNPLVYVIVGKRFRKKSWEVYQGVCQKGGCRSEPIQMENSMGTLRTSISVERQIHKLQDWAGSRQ

[9] = molecular target: T1, Voltage-gated L-type calcium channel (Homo sapiens, UniProt O60840+Q01668+Q13698+Q13936); assay: Inhibition of Calcium channel L-type (unknown origin) at 10 uM in presence of benzothiazepine relative to control; format: protein assay; conditions: probe benzothiazepine; in short: as §2
[10] = molecular target: T1, Voltage-gated L-type calcium channel; assay: Inhibition of Calcium channel L-type (unknown origin) at 10 uM in presence of dihydropyridine relative to control; format: protein assay; conditions: probe dihydropyridine; in short: as §2
[11] = molecular target: D(4) dopamine receptor (Homo sapiens) (UniProt P21917); assay: Inhibition of Dopamine D4 receptor (unknown origin) at 10 uM relative to control
In short: (§3)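 Part of a 98-target external biochemical selectivity panel that used radioligand/receptor binding-type assays. Compound tested once at 10 µM. Results are reported as % inhibition versus control; negative values mean stimulation of receptor activity.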

[12] = molecular target: GABA-A receptor; anion channel (Homo sapiens) (UniProt P14867+P47870+P18507+P28472+P48169+Q99928+Q9UN88+P34903+O00591+O14764+Q8N1C3+P18505+P78334+P47869+P31644+Q16445); assay: Inhibition of GABAA receptor (unknown origin) at 10 uM relative to control; format: protein-complex assay; in short: as §3
Homo sapiens [13] = species: Homo sapiens; assay: Inhibition of GABAB1B receptor (unknown origin) at 10 uM relative to control; in short: as §3
[14] = molecular target: Muscarinic acetylcholine receptor M2 (Homo sapiens) (UniProt P08172); assay: Inhibition of Muscarinic M2 receptor (unknown origin) at 10 uM relative to control; in short: as §3
Homo sapiens [15] = species: Homo sapiens; assay: Inhibition of Nicotinic acetylcholine receptor (unknown origin) at 10 uM relative to control; in short: as §3
[16] = molecular target: Delta-type opioid receptor (Homo sapiens) (UniProt P41143); assay: Inhibition of opioid delta receptor (unknown origin) at 10 uM relative to control; in short: as §1
[17] = molecular target: Mu-type opioid receptor (Homo sapiens) (UniProt P35372); assay: Inhibition of mu opioid receptor (unknown origin) at 10 uM relative to control; in short: as §1
Sequence of Mu-type opioid receptor (Homo sapiens) (P35372 whole entry): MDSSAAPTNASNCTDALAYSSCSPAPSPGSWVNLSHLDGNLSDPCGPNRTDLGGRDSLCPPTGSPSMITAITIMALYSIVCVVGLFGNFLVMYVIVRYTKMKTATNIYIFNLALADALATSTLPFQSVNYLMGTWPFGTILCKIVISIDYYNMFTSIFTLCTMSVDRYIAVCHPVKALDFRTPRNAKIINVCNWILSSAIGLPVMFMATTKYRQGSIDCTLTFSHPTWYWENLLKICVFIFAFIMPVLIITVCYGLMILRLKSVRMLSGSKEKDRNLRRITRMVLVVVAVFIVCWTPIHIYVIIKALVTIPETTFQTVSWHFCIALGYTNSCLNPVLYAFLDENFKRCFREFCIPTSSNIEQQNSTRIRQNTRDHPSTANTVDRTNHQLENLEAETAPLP

[18] = molecular target: Sodium-dependent serotonin transporter (Homo sapiens) (UniProt P31645); assay: Inhibition of SERT receptor (unknown origin) at 10 uM relative to control; in short: as §3
Sequence of Sodium-dependent serotonin transporter (Homo sapiens) (P31645 whole entry, looked up): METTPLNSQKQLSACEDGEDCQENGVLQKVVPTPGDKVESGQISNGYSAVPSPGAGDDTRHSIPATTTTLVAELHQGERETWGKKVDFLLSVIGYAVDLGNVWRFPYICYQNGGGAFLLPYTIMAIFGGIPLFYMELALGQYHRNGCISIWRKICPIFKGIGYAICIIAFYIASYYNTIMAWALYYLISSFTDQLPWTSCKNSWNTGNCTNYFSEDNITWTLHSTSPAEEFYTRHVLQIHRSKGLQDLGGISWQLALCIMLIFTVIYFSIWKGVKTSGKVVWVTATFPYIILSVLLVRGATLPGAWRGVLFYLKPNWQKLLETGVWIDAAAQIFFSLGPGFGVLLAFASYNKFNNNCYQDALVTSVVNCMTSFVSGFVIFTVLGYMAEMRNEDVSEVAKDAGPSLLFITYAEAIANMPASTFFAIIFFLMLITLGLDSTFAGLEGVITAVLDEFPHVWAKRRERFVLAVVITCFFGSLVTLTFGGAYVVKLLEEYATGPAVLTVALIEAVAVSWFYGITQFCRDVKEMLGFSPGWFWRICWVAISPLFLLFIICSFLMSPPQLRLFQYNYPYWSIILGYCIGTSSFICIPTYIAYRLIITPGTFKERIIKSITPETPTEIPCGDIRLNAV

Homo sapiens [19] = species: Homo sapiens; assay: Inhibition of dopamine receptor (unknown origin) at 10 uM relative to control; in short: as §1
[20] = molecular target: Vasopressin V1a receptor (Homo sapiens) (UniProt P37288); assay: Inhibition of Vasopressin V1A receptor (unknown origin) at 10 uM relative to control; in short: as §1
Sequence of Vasopressin V1a receptor (Homo sapiens) (P37288 whole entry, looked up): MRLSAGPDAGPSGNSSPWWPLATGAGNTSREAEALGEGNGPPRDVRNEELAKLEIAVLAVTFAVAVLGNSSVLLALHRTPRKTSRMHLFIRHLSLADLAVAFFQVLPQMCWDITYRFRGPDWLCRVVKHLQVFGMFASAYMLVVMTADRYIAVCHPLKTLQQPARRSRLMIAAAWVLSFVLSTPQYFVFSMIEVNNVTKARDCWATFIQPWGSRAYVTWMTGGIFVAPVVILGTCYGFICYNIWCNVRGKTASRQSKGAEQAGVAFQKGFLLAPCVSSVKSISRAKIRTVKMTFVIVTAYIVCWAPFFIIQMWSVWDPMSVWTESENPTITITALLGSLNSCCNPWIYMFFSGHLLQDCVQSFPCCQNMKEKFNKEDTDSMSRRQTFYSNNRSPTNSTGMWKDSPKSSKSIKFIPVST

[21] = molecular target: Vasopressin V2 receptor (Homo sapiens) (UniProt P30518); assay: Inhibition of Vasopressin V2 receptor (unknown origin) at 10 uM relative to control; in short: as §1
[22] = molecular target: T2, G protein-coupled receptor 52 (Rattus norvegicus) (UniProt A0A8I5ZQK1); assay: Agonist activity at GPR52 in rat Striatal neuron assessed as increase in c-fos mRNA expression by RT-PCR analysis; format: cell-based; conditions: filed as agonist
T2 sequence (A0A8I5ZQK1 as listed by the source): as the sequence (P0C5J4 whole entry) above, with M14V, E250D, E333Q, A342G, Q348R counted along it
In short: (§4)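 Rat primary striatal neurons (E18–19), used at DIV 13–16. Treated in HBSS with 5 mM HEPES pH 7.5 and 0.5% fatty-acid-free BSA for 15 or 60 min at 37 °C. Cells were homogenized in RLT buffer and IEG mRNA was quantified by qPCR using absolute or ΔΔCt relative quantification.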

[23] = molecular target: T2, G protein-coupled receptor 52 (Rattus norvegicus); assay: Agonist activity at GPR52 in rat Striatal neuron assessed as increase in Egr-2 mRNA expression by RT-PCR analysis; format: cell-based; conditions: filed as agonist; in short: as §4
Mus musculus [24] = assay: Antipsychotic activity in GPR52 knockout ICR mouse assessed as inhibition of MK-801-induced hyperactivity at 30 mg/kg, po pretreated with compound for 1 hr followed by MK-801 addition and measured after 90 mins; format: functional, organism-based; conditions: time 150.0 min
Mus musculus [25] = assay: Antipsychotic activity in C57BL/6N mouse assessed as increase in c-fos positive cells in nucleus accumbens at 30 mg/kg, po measured for 2 hrs by immunohistochemistry analysis; format: functional, organism-based
Mus musculus [26] = assay: Antipsychotic activity in C57BL/6N mouse assessed as increase in c-fos mRNA expression at 3 to 100 mg/kg, po measured for 1 hr by qPCR analysis; format: functional, organism-based; conditions: dose 3-100 mg/kg
In short: (§5)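 Mice dosed orally at 3–100 mg/kg or vehicle. Tissues taken 1 h post-dose, NAc shell and striatum dissected, frozen on dry ice. IEG mRNA quantified by qPCR (absolute or ΔΔCt); n = 5–6; mean ± SEM.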

Mus musculus [27] = assay: Antipsychotic activity in C57BL/6N mouse assessed as increase in Arc mRNA expression at 3 to 100 mg/kg, po measured for 1 hr by qPCR analysis; format: functional, organism-based; conditions: dose 3-100 mg/kg; in short: as §5
Mus musculus [28] = assay: Antipsychotic activity in C57BL/6N mouse assessed as increase in c-fos positive cells in medial prefrontal cortex at 30 mg/kg, po measured for 2 hrs by immunohistochemistry analysis; format: functional, organism-based
Mus musculus [29] = assay: Pro-cognitive activity in C57BL/6N mouse assessed as increase in Arc gene expression in hippocampus at 3 to 30 mg/kg, po […]; format: functional, organism-based; conditions: dose 3-30 mg/kg

SMILES: Cc1cc(-n2nc(Cc3cc(F)cc(C(F)(F)F)c3)nc2C)ccc1C(N)=O [TP-024]
- Activity [1]: inactive
- inhibition [2]: 7%
- inhibition [3]: -3%
- inhibition [4]: 0%
- inhibition [5]: -1%
- inhibition [6]: 5%
- inhibition [7]: -5%
- inhibition [8]: 16%
- inhibition at 10 µM [9]: 19%
- inhibition at 10 µM [10]: -2%
- inhibition [11]: 3%
- inhibition [12]: 2%
- inhibition (Homo sapiens [13]): 2%
- inhibition [14]: -6%
- inhibition (Homo sapiens [15]): -2%
- inhibition [16]: 4%
- inhibition [17]: -10%
- inhibition [18]: 8%
- inhibition (Homo sapiens [19]): -1%
- inhibition [20]: 14%
- inhibition [21]: -1%
- Activity [22]: Active
- Activity [23]: Active
- Activity (Mus musculus [24]): inactive
- Activity (Mus musculus [25]): Active
- Activity (Mus musculus [26]): Active
- Activity (Mus musculus [27]): Active
- Activity (Mus musculus [28]): Active
- Activity (Mus musculus [29]): Active
